Assay results: ChEMBL document CHEMBL1123783, “Synthesis and anticonvulsant activity of analogues of 4-amino-N-(1-phenylethyl)benzamide” (J Med Chem, 1987)

Assays:
[1] = system: Mus musculus; assay: Compound was evaluated for anticonvulsant activity against subcutaneous pentylenetetrazole-induced convulsions after 30 minutes;C is inactive at 300 mg/kg.; format: functional, organism-based; parameters: dose 300 mg/kg
Outline: (§1)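 Male Carworth Farms number-one mice were dosed ip in 30% PEG 400, at 30, 100 or 300 mg/kg (sometimes 600 mg/kg). Pentylenetetrazole, 85 mg/kg as a 0.5% solution, was injected subcutaneously in the posterior midline. Protection meant no episode of clonic spasms lasting at least 5 s during a 30-min observation period.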

[2] = system: Mus musculus; assay: Compound was evaluated for toxicity by rotarod assay method after 30 minutes; C is inactive at 300 mg/kg.; format: organism-based; parameters: dose 300 mg/kg; conditions: in vivo, 0.5 h
Outline: (§2)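 Male Carworth Farms number-one mice received test compound intraperitoneally in 30% polyethylene glycol 400 at 30, 100 and 300 mg/kg, with 600 mg/kg in some cases. Neurological deficit was read at 30 min or 4 h after dosing on a 1-in.-diameter knurled plastic rod turning at 6 rpm. Toxicity was scored as failure to stay on the rod for 1 min.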

[3] = system: Mus musculus; assay: Compound was evaluated for toxicity by rotarod assay method after 4 hr; C is inactive at 300 mg/kg.; format: organism-based; parameters: dose 300 mg/kg; conditions: in vivo; outline: as §2
[4] = system: Mus musculus; assay: Compound was evaluated for anticonvulsant activity against maximal electric shock (MES) induced convulsions after 30 minutes;C is inactive at 300 mg/kg.; format: functional, organism-based; parameters: dose 300 mg/kg
[5] = system: Mus musculus; assay: Compound was evaluated for anticonvulsant activity against maximal electric shock (MES) induced convulsions after 4 hr; C is inactive at 300 mg/kg.; format: functional, organism-based; parameters: dose 300 mg/kg
[6] = system: Mus musculus; assay: Compound was evaluated for anticonvulsant activity against subcutaneous pentylenetetrazole-induced convulsions after 4 hr; C is inactive at 300 mg/kg.; format: functional, organism-based; parameters: dose 300 mg/kg; outline: as §1
[7] = system: Mus musculus; assay: Compound was evaluated for anticonvulsant activity against maximal electric shock (MES) induced convulsions after 30 minutes; C is inactive at 300 mg/kg.; format: functional, organism-based; parameters: dose 300 mg/kg
[8] = system: Mus musculus; assay: Compound was evaluated for toxicity by rotarod assay method after 30 minutes at a dose of 300 mg/kg; format: organism-based; parameters: dose 300 mg/kg; conditions: in vivo, 0.5 h; outline: as §2
[9] = system: Mus musculus; assay: Compound was evaluated for anticonvulsant activity against subcutaneous pentylenetetrazole-induced convulsions after 4 hr; C indicates no activity at 300 mg/kg.; format: functional, organism-based; parameters: dose 300 mg/kg; outline: as §1
[10] = system: Mus musculus; assay: Compound was evaluated for anticonvulsant activity against subcutaneous pentylenetetrazole-induced convulsions after 30 minutes; C indicates no activity at 300 mg/kg.; format: functional, organism-based; parameters: dose 300 mg/kg; outline: as §1
[11] = system: Mus musculus; assay: Compound was evaluated for toxicity by rotarod assay method after 4 hr; C indicates no activity at 300 mg/kg.; format: organism-based; parameters: dose 300 mg/kg; conditions: in vivo; outline: as §2
[12] = system: Mus musculus; assay: Compound was evaluated for anticonvulsant activity against maximal electric shock (MES) induced convulsions after 4 hr; C indicates no activity at 300 mg/kg.; format: functional, organism-based; parameters: dose 300 mg/kg
[13] = system: Mus musculus; assay: Compound was evaluated for anticonvulsant activity against maximal electric shock (MES) induced convulsions after 30 minutes; C indicates no activity at 300 mg/kg.; format: functional, organism-based; parameters: dose 300 mg/kg
[14] = Compound was evaluated for anticonvulsant activity by rotarod procedure; format: ADME, organism-based; conditions: mouse, in vivo
Outline: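 Male Carworth Farms mice were dosed ip in 30% PEG 400 and then placed on a knurled plastic rod 1 in. in diameter, rotating at 6 rpm. Neurotoxicity was failure to stay on the rod for 1 min. TD50 was derived graphically.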

[15] = organism: Mus musculus; assay: Compound was evaluated for anticonvulsant activity against maximal electric shock induced seizures; format: functional
Outline: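 Male Carworth Farms number-one mice received the compound ip in 30% polyethylene glycol 400 before maximal electroshock testing, at several dose levels. The median effective dose (ED50) was obtained by the graphical method.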

[16] = system: Mus musculus; assay: Compound was evaluated for anticonvulsant activity against subcutaneous pentylenetetrazole-induced convulsions; format: functional; conditions: sc; outline: as §1
[17] = system: Mus musculus; assay: Compound was evaluated for toxicity by rotarod assay method after 30 minutes; C indicates no activity at 300 mg/kg.; format: organism-based; parameters: dose 300 mg/kg; conditions: in vivo, 0.5 h; outline: as §2
[18] = system: Mus musculus; assay: Compound was evaluated for anticonvulsant activity against maximal electric shock (MES) induced convulsions after 4 hr at a dose of 300 mg/kg; format: functional
[19] = Protective index is the ratio of TD50 to ED50; format: ADME; conditions: for selectivity ratio: read-out: Protective index
Outline: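 Protective index was calculated as rotorod TD50 divided by anti-MES ED50. Both were graphical median doses from ip dosing in 30% PEG 400 in male Carworth Farms mice.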

[20] = system: Mus musculus; assay: Compound was evaluated for anticonvulsant activity against maximal electric shock (MES) induced convulsions after 30 minutes at a dose of 100 mg/kg; format: functional
[21] = system: Mus musculus; assay: Compound was evaluated for anticonvulsant activity against maximal electric shock (MES) induced convulsions after 4 hr at a dose of 100 mg/kg; format: functional
[22] = system: Mus musculus; assay: Compound was evaluated for toxicity by rotarod assay method after 30 minutes at a dose of 100 mg/kg; format: organism-based; parameters: dose 100 mg/kg; conditions: in vivo, 0.5 h; outline: as §2
[23] = system: Mus musculus; assay: Compound was evaluated for toxicity by rotarod assay method after 4 hr at a dose of 300 mg/kg; format: organism-based; parameters: dose 300 mg/kg; conditions: in vivo; outline: as §2
[24] = system: Mus musculus; assay: Compound was evaluated for anticonvulsant activity against subcutaneous pentylenetetrazole-induced convulsions after 30 minutes at a dose of 300 mg/kg; format: functional; outline: as §1
[25] = system: Mus musculus; assay: Compound was evaluated for anticonvulsant activity against subcutaneous pentylenetetrazole-induced convulsions after 4 hr at a dose of 300 mg/kg; format: functional; outline: as §1

For CN(C)c1ccc(C(=O)Nc2ccccc2)cc1, the Activity [1] was “No activity at 300 mg/kg”, the Toxicity [2] was “No activity at 300 mg/kg” and the Toxicity [3] was “No activity at 300 mg/kg”. The Activity [4] was “No activity at 300 mg/kg”, the Activity [5] was “No activity at 300 mg/kg” and the Activity [6] was “No activity at 300 mg/kg”.

In the case of CCOC(=O)Nc1ccc(C(=O)NC(C)c2ccccc2)cc1 (stereo unspecified), the Activity [1] is reported as “No activity at 300 mg/kg”, the Toxicity [2] is reported as “No activity at 300 mg/kg” and the Toxicity [3] is reported as “No activity at 300 mg/kg”. For the same molecule, the Activity [5] was “No activity at 300 mg/kg”, the Activity [7] was “No activity at 300 mg/kg” and the Activity [6] was “No activity at 300 mg/kg”.

In the case of CCOC(=O)C(=O)Nc1ccc(C(=O)NC(C)c2ccccc2)cc1 (stereo unspecified), the Toxicity [8] is reported as 2, the Activity [9] is reported as “No activity at 300 mg/kg” and the Activity [10] is reported as “No activity at 300 mg/kg”. For the same molecule, the Toxicity [11] was “No activity at 300 mg/kg”, the Activity [12] was “No activity at 300 mg/kg” and the Activity [13] was “No activity at 300 mg/kg”.

For Cc1ccc(C(C)NC(=O)c2ccc(N)cc2)cc1 (stereo unspecified), the Activity [1] was “No activity at 300 mg/kg”, the Toxicity [2] was “No activity at 300 mg/kg” and the Toxicity [3] was “No activity at 300 mg/kg”. The Activity [4] was “No activity at 300 mg/kg”, the Activity [5] was “No activity at 300 mg/kg” and the Activity [6] was “No activity at 300 mg/kg”.

In the case of CCCC(NC(=O)c1ccc(N)cc1)c1ccccc1 (stereo unspecified), the TD50 [14] is reported as 378 mg/kg, the ED50 [15] is reported as 93.9 mg/kg and the ED50 [16] is reported as 78.8 mg/kg. For the same molecule, the Toxicity [17] was “No activity at 300 mg/kg”, the Activity [9] was “No activity at 300 mg/kg” and the Activity [10] was “No activity at 300 mg/kg”. The Activity [18] was 2, the Protective index [19] was 4.8 and the selectivity ratio [19] was 4.03. The Toxicity [11] was “No activity at 300 mg/kg” and the Activity [20] was 3.

With CCC(NC(=O)c1ccc(N)cc1)c1ccccc1 (stereo unspecified) the Activity [21] was 3, the Toxicity [22] was 3 and the Toxicity [23] was 2. It also gave an Activity [24] of 2, a TD50 [14] of 95.4 mg/kg and an ED50 [15] of 54.3 mg/kg. For the same molecule, the ED50 [16] was 54.1 mg/kg, the Activity [25] was 2 and the selectivity ratio [19] was 1.76. It also gave an Activity [20] of 3.

For CCCCC(NC(=O)c1ccc(N)cc1)c1ccccc1 (stereo unspecified), the Activity [24] was 2, the TD50 [14] was 332 mg/kg and the Toxicity [8] was 2. The ED50 [15] was 73.7 mg/kg, the ED50 [16] was 161 mg/kg and the Activity [9] was “No activity at 300 mg/kg”. The Activity [18] was 2, the Protective index [19] was 2.06 and the Toxicity [11] was “No activity at 300 mg/kg”. For the same molecule, the Activity [20] was 3.

Work on CC(NCc1cccc(N)c1)c1ccccc1 (stereo unspecified) yielded a TD50 [14] of 49.7 mg/kg, a Toxicity [8] of 2 and an ED50 [15] of 32.4 mg/kg. For the same molecule, the Activity [9] was “No activity at 300 mg/kg”, the Activity [10] was “No activity at 300 mg/kg” and the selectivity ratio [19] was 1.53. The Toxicity [11] was “No activity at 300 mg/kg”, the Activity [12] was “No activity at 300 mg/kg” and the Activity [20] was 3.

For CNc1ccc(C(=O)NCc2ccccc2)cc1, the Activity [1] was “No activity at 300 mg/kg”, the Toxicity [2] was “No activity at 300 mg/kg” and the Toxicity [3] was “No activity at 300 mg/kg”. The Activity [4] was “No activity at 300 mg/kg”, the Activity [5] was “No activity at 300 mg/kg” and the Activity [6] was “No activity at 300 mg/kg”.

In the case of CN(C)c1ccc(C(=O)NCCc2ccccc2)cc1, the Activity [1] is reported as “No activity at 300 mg/kg”, the Toxicity [2] is reported as “No activity at 300 mg/kg” and the Toxicity [3] is reported as “No activity at 300 mg/kg”. The Activity [4] was “No activity at 300 mg/kg”, the Activity [5] was “No activity at 300 mg/kg” and the Activity [6] was “No activity at 300 mg/kg”.
